Compound activity (PubChem BioAssay)
An excerpt weighted towards active compounds, which were near 2.4% of everything screened.
Yeast growth inh – reduces growth of yeast BB579 in restrictive medium; S. cerevisiae BB579 growth, OD615, 48 h; AID 804; inhibition, % at 10 µM; 140,000 compounds, 0.51% hits;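 active means inhibition above a set limit, 3 SD over the mean compound inhibition, cut at about 44% in these data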
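controls = amphotericin B 10 µg/mL, positive | assay system = DeaD yeast strain BB579 | schedule = 48 h compound exposure at 30 °C after 4 h preincubation | detection = OD615 turbidity measurement | medium = restrictive CSMM-D medium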
Measles CPE – protection of cells from measles virus; Measles virus-infected cells, CPE protection, absorbance; protection (pct of control), % at 4 µM; 140,000 compounds, 1.5% hits; in the data active means protection mostly above about 24%, no sharp cut-off; inactive means mostly below about 26%
Arbovirus anti – arbovirus infection inhibition; AID 1251; arbovirus infection cell-based antiviral screen; 200,000 compounds, 0.37% hits; inhibition, % at 10 µM; in the data active means inhibition above about 30%
Efa HMGR inh – blocks class II HMG-CoA reductase of Enterococcus faecalis; AID 1066; inhibition, % at 10 µM; purified E. faecalis HMGR, NADPH absorbance 340 nm kinetic; 190,000 compounds, 0.41% hits;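 active means inhibition above a set limit, the median over all tested compounds plus 3 SD, cut at about 9.5% in these data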;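 further: enzyme runs in reverse so mevalonate oxidation gives rising NADPH absorbance; 0% = complete reaction with DMSO and 100% = background rate lacking mevalonate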
Yeast lifespan up – extends the lifespan of yeast. 130,000 compounds, 0.68% hits. inhibition of the nicotinamide effect, % at 10 µM. S. cerevisiae growth with nicotinamide, OD615; deaD strain in restrictive glucose medium;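 active means inhibition above a set limit, placed 3 SD over the median of all compounds, cut at about 26% in these data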;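 further: 0% = nicotinamide-treated wells and 100% = cells grown without nicotinamide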
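Measured by: optical density (absorbance) at 615 nm; System: modified budding yeast, DeaD strain; Medium: restrictive CSMM-D dextrose medium; Timing: 4 h preincubation then 48 h treatment at 30 °C.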
Rad51 HR inh – blocks human Rad51 in homologous recombination; inhibition, % at 10 µM; hRad51 DNA strand exchange, fluorescence dequenching; Q06609; 200,000 compounds, 0.085% hits;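 active means inhibition above 40% at the single screening dose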;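 further: 0% = DMSO control wells and 100% = blanks with heterologous ssDNA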
Target sequence (Q06609 whole entry, looked up): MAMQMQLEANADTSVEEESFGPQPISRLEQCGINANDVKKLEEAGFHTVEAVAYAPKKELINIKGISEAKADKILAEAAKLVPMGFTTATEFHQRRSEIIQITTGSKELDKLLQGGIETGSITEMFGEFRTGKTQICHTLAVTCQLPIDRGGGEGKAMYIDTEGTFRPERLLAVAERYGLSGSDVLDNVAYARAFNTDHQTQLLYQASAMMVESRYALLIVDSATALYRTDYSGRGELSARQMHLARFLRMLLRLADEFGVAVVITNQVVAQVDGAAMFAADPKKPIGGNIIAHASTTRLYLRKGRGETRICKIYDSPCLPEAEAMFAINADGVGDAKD
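Material: human Rad51–ssDNA filaments; Probe or stimulus: labelled 47-mer dsDNA for strand exchange; Doses: single 10 µM dose; Incubation: 37 °C 15-min filament assembly, 30-min compound preincubation, 15-min exchange; Technique: FRET fluorescence dequenching, excitation 485 nm, emission 520 nm; Measure: Fluorescence-based percent inhibition, control- and blank-normalised; Benchmarks: plate control and blank wells.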
* hit, by the source's call; · = not tested or not shown; ! = not active in a repeat.

SMILES	Yeast growth inh	Measles CPE	Arbovirus anti	Efa HMGR inh	Yeast lifespan up	Rad51 HR inh
Cc1cccc(-c2noc(CN(C(=O)C(c3ccccc3)c3ccccc3)C(C)C)n2)c1	-25	6	-24	0	-6	3
O=C(NC1CCCC1)C1CCC(=O)N1C1CCCCC1 (configuration not stated)	·	·	7	-4	·	45*
CCOC(=O)c1cc2c(N)c(C(=O)c3ccc(Br)cc3)sc2[nH]c1=O	·	·	32*	-9	·	-4
Cc1[nH]n(-c2ccccc2)c(=O)c1C(c1cccc([N+](=O)[O-])c1)c1c(C)[nH]n(-c2ccccc2)c1=O	-31	24	1	1	30*	-11
N=C1/C(=C\c2ccc(-c3cccc(Cl)c3)o2)C(=O)N=C2SC=C(c3ccccc3)N12	-39	32	6	-8	7	-39
Cc1ccc(C(=O)CSc2nnc(-c3snnc3C)n2C2CC2)cc1	·	·	·	·	·	-4
CCCN(CCC)S(=O)(=O)c1ccc(C(=O)NCc2n[nH]c(=S)n2-c2ccc(Cl)c(Cl)c2)cc1	·	·	0	-11	·	-2
Cc1c(NC(=O)CN2c3ccccc3CC2C)c(=O)n(-c2ccccc2)n1C (configuration not stated)	·	·	1	6	·	5
CCOC(=O)N1CCN(C(=O)c2ccc3c(c2)sc2nc(-c4ccc(OC)cc4)cn23)CC1	-59	63*	3	2	-22	-2
Cc1cc(C(=O)Nc2cccnc2)cs1	-42	18	-5	0	-10	77*
O=C(Nc1ccc(Cl)cc1)ON=C1CCCC1	99*	26	-9	-7	-10	·
Cc1cc(C)c(NC(=S)NC(=O)c2ccc(-c3ccccc3)cc2)c(C)c1	-18	8	30*	-3	-5	-6
COc1ccc(CN2C(=O)[C@@H]3C(c4ccccc4Cl)=NO[C@@H]3C2=O)cc1	-4	5	8	11*	-15	-5
Cc1nccc(-c2cccc(NC(=O)c3ccccc3Cl)c2)n1	·	·	·	·	·	10
Cn1c(COc2ccccc2)nnc1SCc1cc(=O)[nH]c2ccccc12	-8	28	8	-1	44*	-5
O=C(CS(=O)(=O)Cc1ccccc1)Nc1ccc(S(=O)(=O)N2CCOCC2)cc1	4	12	7	-8	-3	-2
O=C1c2ccccc2C(=O)N1CCc1csc(-c2ccccc2)n1	-37	39*	-5	3	-22	0
O=C1/C(=C/c2ccco2)SC(=S)N1c1cccnc1	·	·	·	·	·	-17
Cc1cccc(C(=O)Nc2nccs2)c1[N+](=O)[O-]	-13	10	2	-5	5	9
COC(=O)c1ccccc1NC(=O)CN1CCC(C)CC1	·	·	3	4	·	6
CCNC(=O)COC(=O)c1cc(C)n(-c2ccccc2)c1C	·	·	-2	-3	·	-12
COc1cccc(C(=O)Nc2ccc(S(=O)(=O)Nc3nccc(C)n3)cc2)c1	-22	30*	8	-2	-1	-7
O=C(COc1ccc(Cl)cc1)NCCN1CCCCC1	·	·	3	10*	·	7
COc1ccc(NC(=O)C(c2ccccc2)N(C)C(=O)c2ccc(=O)[nH]c2)cc1 (configuration not stated)	-36	31*	1	1	12	8
CCOC(=O)c1c(NC(=S)Nc2ccc(Cl)cc2)sc2c1CCN(C)C2	98*	18	-14	4	-14	-75
SMILES	Yeast growth inh	Measles CPE	Arbovirus anti	Efa HMGR inh	Yeast lifespan up	Rad51 HR inh
Cc1ccccc1NC(=O)NCC1CCCO1 (configuration not stated)	-32	4	3	2	-10	42*
NC(=O)Nc1ccc(Cl)cc1	·	·	·	·	·	13
COC(=O)CCC(=O)NNC(=O)c1cccc(Br)c1	-10	7	-4	-1	-5	11
Cc1ccc2nc(C)c(C(=O)NN=C3CCCCCC3)n2c1	·	·	-7	5	·	0
COc1cccc(C2C3=C(CC(C)(C)CC3=O)Nc3cc4c(cc32)OCO4)c1 (configuration not stated)	-13	12	-28	-7	-7	-2
O=C(/C=C/c1ccccc1)NC(NC(=S)Nc1cccc(O)c1)C(Cl)(Cl)Cl (configuration not stated)	-23	13	-8	-1	0	7
Nc1c(S(=O)(=O)c2ccccc2)c2nc3ccccc3nc2n1/N=C/c1cccc(O)c1	-43	3	-29	4	-20	-2
CCN(CC(=O)N1CCOCC1)S(=O)(=O)c1ccc(C)cc1	-31	17	3	-1	-3	·
Cn1nc(C(=O)NCc2ccco2)c2ccccc2c1=O	-17	24*	0	-6	-1	25
COc1ccc(-n2cnnc2SCC(=O)Nc2cc(C)on2)cc1	·	·	-2	-7	·	44*
CCN(CC)CCn1nc2c3c(cccc3c1=O)-c1ccccc1-2	·	·	-21	-11	·	20
CC(C)c1cc(C(F)(F)F)n2nc(C(=O)Nc3ccc4c(c3)OCO4)cc2n1	-52	3	31*	-7	-36	-6
CN(C)CCOC(c1ccccc1)c1ccccc1	-26	31	4	18*!	0	-5
COc1ccc(-c2c(N)n[nH]c2C)cc1OC	·	·	-2	15*	·	·
O=[N+]([O-])c1cccc(-n2nnnc2CN2CCCCCC2)c1	-13	33*	2	-1	-19	-4
Cc1nnc(SCC(=O)NC2CCS(=O)(=O)C2)n1Cc1ccccc1 (configuration not stated)	·	·	0	0	·	-3
CC(C)CN=C(NS(=O)(=O)c1ccccc1)C(Cl)(Cl)Cl	-27	16	-48	-1	44*	7
C/C(=N\NC(=O)Cn1nnc2ccccc21)c1ccco1	·	·	-1	-4	·	1
COc1ccc(OC)c(NC(=O)C2COc3ccccc3O2)c1 (configuration not stated)	-55	5	15	-2	-16	6
CN(C)CCOC(c1ccccc1)c1ccccc1 (tested in a mixture with another compound)	-44	13	3	-6	3	5
Cn1cccc1CC(=O)NNC(=S)NC(=O)c1ccc(F)cc1	·	·	·	·	·	-22
Cc1ccc2[nH]c(=O)c(CN(CCO)Cc3nnnn3CCc3ccccc3)cc2c1	-15	6	13	-4	68*	-7
CC(Sc1nnc(C(F)(F)F)n1C)C(=O)Nc1ccc(S(N)(=O)=O)cc1 (configuration not stated)	·	·	·	·	·	3
C/C(=N/Nc1ccc(C(=O)O)cc1)c1ccc(O)c(O)c1O	-41	4	2	11*	4	-7
Cn1cnnc1Sc1ccc(C(=O)OCC(=O)NC2CC2)cc1[N+](=O)[O-]	·	·	5	15*	·	-28
